Assay results as given in ChEMBL document CHEMBL4428072, “Pharmacophore Model To Discover OX1 and OX2 Orexin Receptor Ligands” (J Med Chem, 2016).
pIC50, pKi: −log10 of the molar value. Active and inactive are the calls of the source. The calls are words filed in the database; no cut-off is given here.

How the values were obtained:
[1] = target: T1, Orexin receptor type 2 (Homo sapiens, UniProt O43614); assay: Displacement of [125I]-orexin A from human OX2 receptor expressed in […] after 90 mins by scintillation counting
T1 sequence (O43614 whole entry): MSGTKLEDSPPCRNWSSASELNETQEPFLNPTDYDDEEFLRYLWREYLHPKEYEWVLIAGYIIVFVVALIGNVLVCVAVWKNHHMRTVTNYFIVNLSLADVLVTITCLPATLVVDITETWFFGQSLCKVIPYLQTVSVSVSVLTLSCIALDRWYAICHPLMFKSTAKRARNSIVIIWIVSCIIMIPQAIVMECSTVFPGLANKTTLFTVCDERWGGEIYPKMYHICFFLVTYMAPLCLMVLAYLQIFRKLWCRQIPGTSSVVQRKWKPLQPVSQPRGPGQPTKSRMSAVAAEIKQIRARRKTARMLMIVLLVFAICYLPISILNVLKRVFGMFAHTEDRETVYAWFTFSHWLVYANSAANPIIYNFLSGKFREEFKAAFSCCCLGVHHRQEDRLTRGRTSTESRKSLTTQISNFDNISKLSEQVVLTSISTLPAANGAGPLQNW
Outline: (§1)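 Intact CHO-hOX1 or CHO-hOX2 cells in HBM + 0.1% stripped BSA + 30 μM dyngo 4a, preincubated 10 min (10 μM antagonist used to define nonspecific binding). 0.05 nM [125I]-orexin-A added with compound (10 nM–100 μM, 10-fold series). Incubated 90 min at room temperature, wells dried, scintillation counted. At least three experiments; IC50/Ki by nonlinear fitting.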

[2] = target: T2, Orexin/Hypocretin receptor type 1 (Homo sapiens, UniProt O43613); assay: Antagonist activity at human OX1 receptor expressed in […] assessed as inhibition of orexin A-induced Ca2+ elevation after 30 mins in presence of orexin A by FLIPR calcium 4 assay; assay type: functional, cell-based
T2 sequence (O43613 whole entry): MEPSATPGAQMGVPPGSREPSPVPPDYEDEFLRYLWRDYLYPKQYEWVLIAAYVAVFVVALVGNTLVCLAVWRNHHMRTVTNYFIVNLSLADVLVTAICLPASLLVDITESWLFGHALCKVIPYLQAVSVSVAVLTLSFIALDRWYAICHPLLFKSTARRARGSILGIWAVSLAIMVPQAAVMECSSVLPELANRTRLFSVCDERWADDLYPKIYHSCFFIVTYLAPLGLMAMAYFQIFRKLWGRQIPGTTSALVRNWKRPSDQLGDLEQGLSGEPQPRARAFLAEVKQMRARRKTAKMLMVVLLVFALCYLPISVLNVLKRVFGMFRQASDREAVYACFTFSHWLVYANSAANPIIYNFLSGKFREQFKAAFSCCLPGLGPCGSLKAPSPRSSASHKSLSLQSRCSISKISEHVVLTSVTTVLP
Outline: (§2)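 Functional inhibition in CHO-hOX1 or CHO-hOX2 cells. Antagonist (10 nM–100 μM, 10-fold series) preincubated 10 min at 37 °C, then 0.3 nM orexin-A added. Ca2+ measured with Calcium 4 dye at 485/525 nm. Ki derived from inhibition of the orexin-A response. Three independent experiments in quadruplicate; mean ± SEM.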

[3] = target: T1, Orexin receptor type 2; assay: Antagonist activity at human OX2 receptor expressed in […] assessed as inhibition of orexin A-induced Ca2+ elevation […] in presence of orexin A by FLIPR calcium 4 assay; assay type: functional, cell-based; outline: as §2
[4] = target: T3, Orexin/Hypocretin receptor type 1 (Homo sapiens) (UniProt O43613); assay: Ratio of Ki for human OX1 receptor expressed in […] assessed as inhibition of orexin A-induced Ca2+ elevation to Ki for human OX1 receptor expressed in CHO cells by [125I]-orexin A displacement assay
T3 sequence (whole entry): T2 sequence (O43613 whole entry)

[5] = target: T3, Orexin/Hypocretin receptor type 1 (Homo sapiens); assay: Agonist activity at human OX1 receptor expressed in CHO cells assessed as induction of Ca2+ elevation at 5 uM after 30 mins by FLIPR calcium 4 assay relative to orexin-A; assay type: functional, cell-based
Outline: (§3)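 Screening in CHO-hOX1 or CHO-hOX2 cells loaded with Calcium 4 dye in HBM (137 mM NaCl, 20 mM Hepes, 1 mM CaCl2, pH 7.4) + probenecid. Fluorescence at 485/525 nm, 37 °C. 30 s baseline, compound added to 5 μM final and read for 120 s; the delayed response was read 30 min after addition for 30 s. Tested once in triplicate; % of full orexin-A activation.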

[6] = target: T3, Orexin/Hypocretin receptor type 1 (Homo sapiens); assay: Antagonist activity at human OX1 receptor expressed in CHO cells assessed as inhibition of orexin A-induced Ca2+ elevation at 5 uM after 30 mins by FLIPR calcium 4 assay; assay type: functional, cell-based
Outline: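 Screening second round: after the 5 μM compound agonist read in CHO-hOX1 cells, 0.3 nM orexin-A was added at 30 s to all wells and the inhibition of the Ca2+ response was read by Calcium 4 fluorescence at 37 °C. Vehicle controls were included in each column. Tested once in triplicate.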

[7] = target: T3, Orexin/Hypocretin receptor type 1 (Homo sapiens); assay: Displacement of [125I]-orexin A from human OX1 receptor expressed in […] at 10 uM after 90 mins by scintillation counting
[8] = target: T4, Orexin receptor type 2 (Homo sapiens) (UniProt O43614); conditions: CHO, at 10 µM
T4 sequence (whole entry): T1 sequence (O43614 whole entry)

[9] = target: T4, Orexin receptor type 2 (Homo sapiens); conditions: CHO, at 5 µM
[10] = system: CHO; assay: Induction Ca2+ levels in CHO cells at 1 uM by FLIPR calcium 4 assay; assay type: functional, cell-based; conditions: Cricetulus griseus
Outline: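 Control CHO cells lacking orexin receptors, loaded with Calcium 4 dye in HBM + probenecid for 60 min at 37 °C. Compound added (1 and 10 μM) and the Ca2+ fluorescence response read at 485/525 nm at 37 °C.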

[11] = target: T3, Orexin/Hypocretin receptor type 1 (Homo sapiens); assay: Agonist activity at human OX1 receptor expressed in […] assessed as induction of Ca2+ elevation at 10 uM after 30 mins by FLIPR calcium 4 assay relative to orexin-A; assay type: functional, cell-based
Outline: (§4)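 CHO-hOX1 or CHO-hOX2 cells plated overnight at 1.5 × 10^4 cells/well, loaded with Calcium 4 dye in HBM + probenecid for 60 min at 37 °C. Fluorescence read at 485/525 nm, 37 °C. 30 s baseline, then compound at 10 μM (tested twice in validation; thrice at 1 and 10 μM in quadruplicate in characterization). Response expressed as % of orexin-A maximal response; background response measured within each experiment.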

[12] = species: Homo sapiens; assay: Ratio of Ki for human OX1 receptor expressed in […] to Ki for human OX2 receptor expressed in […] by [125I]-orexin A displacement assay; assay type: cell membranes; outline: as §1
[13] = target: T4, Orexin receptor type 2 (Homo sapiens); assay: Agonist activity at human OX2 receptor expressed in […] assessed as induction of Ca2+ elevation at 10 uM after 30 mins by FLIPR calcium 4 assay relative to orexin-A; assay type: functional, cell-based; outline: as §4
[14] = target: T3, Orexin/Hypocretin receptor type 1 (Homo sapiens); assay: Agonist activity at human OX1 receptor expressed in CHO cells assessed as induction of Ca2+ elevation at 5 uM after 2 mins by FLIPR calcium 4 assay relative to orexin-A; assay type: functional, cell-based; outline: as §3
[15] = target: T4, Orexin receptor type 2 (Homo sapiens); assay: Agonist activity at human OX2 receptor expressed in CHO cells assessed as induction of Ca2+ elevation at 5 uM after 2 mins by FLIPR calcium 4 assay relative to orexin-A; assay type: functional, cell-based; outline: as §3
[16] = target: T3, Orexin/Hypocretin receptor type 1 (Homo sapiens); assay: Agonist activity at human OX1 receptor expressed in […] assessed as induction of Ca2+ elevation at 10 uM after 30 mins by FLIPR back ground response; assay type: functional, cell-based; outline: as §4
[17] = target: T4, Orexin receptor type 2 (Homo sapiens); assay: Agonist activity at human OX2 receptor expressed in […] assessed as induction of Ca2+ elevation at 10 uM after 30 mins by FLIPR back ground response; assay type: functional, cell-based; outline: as §4
[18] = species: Homo sapiens; assay: Ratio of Ki for human OX1 receptor expressed in CHO cells to Ki for human OX2 receptor expressed in CHO cells by Ca2+ elevation based assay; assay type: cell-based; outline: as §2
[19] = target: T4, Orexin receptor type 2 (Homo sapiens); assay: Agonist activity at human OX2 receptor expressed in CHO cells assessed as induction of Ca2+ elevation at 10 uM after 30 mins in presence of TCS-1102 by FLIPR calcium 4 assay relative to orexin-A; assay type: functional, cell-based
Outline: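 Agonist Ca2+ read in CHO-hOX1 or CHO-hOX2 cells loaded with Calcium 4 dye at 37 °C. Compound at 10 μM was added with or without 10 μM orexin antagonist to define the receptor-specific response. Expressed as % of full orexin-A response, taken from orexin-A concentration–response curves run in each experiment.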

SMILES	pIC50 [1]	pKi [1]	pKi [2]	pKi [3]	Ratio Ki [4]	Activity [5]	inhibition [6] [%]	inhibition [7] [%]	inhibition [8] [%]	inhibition [9] [%]	Activity [10]	Activity [11] [%]	Ratio Ki [12]	Activity [13] [%]	Activity [14]	Activity [15]	fold change (FC) [16]	fold change (FC) [17]	Ratio Ki [18]	Activity [19] [%]
Cc1ccc(C(O)(C(=O)NNc2cc(Cl)ccc2Cl)c2ccc(C)cc2)cc1	6.10	5.89	4.99	5.77	2 to 9	Active	> 20	> 50	> 50	> 20	–	–	–	–	–	–	–	–	–	–
COC(=O)CN(C(C)=O)C(c1ccccc1)c1cc(Br)ccc1NC(=O)c1ccccc1Cl (stereo not given)	5.77	5.60	–	–	–	Active	–	> 70	> 70	–	inactive	7.3	10	1 to 3.7	Active	Active	3.4	1.4 to 2.2	–	–
C=CCN1C(=O)C2(Nc3ccccc3C(=O)N2c2ccccc2OC)c2ccccc21 (stereo not given)	6.15	6.00	4.67	5.92	2 to 9	Active	> 20	> 50	> 50	> 20	–	–	–	–	–	–	–	–	–	–
O=C(CSc1nnc(-c2cccs2)n1Cc1ccco1)Nc1ccc2c(c1)OCCO2	6.89	6.70	5.22	6.52	2 to 9	Active	> 20	> 50	> 50	> 20	–	–	–	–	–	–	–	–	20	–
COc1ccc(Nc2nc(NCc3ccco3)nc(N/N=C\c3cc(Br)c(O)c(Br)c3)n2)cc1	–	–	–	–	–	Active	–	20 to 40	20 to 40	–	inactive	2.7	–	–	Active	Active	1.9	1.4 to 2.2	–	3.5
COc1ccc(N(CC(=O)NC(C)c2ccccc2)S(=O)(=O)c2ccc(OC)c(OC)c2)cc1 (stereo not given)	7.15	7.00	4.33	7.00	2 to 9	Active	> 20	> 50	> 50	> 20	–	–	–	–	–	–	–	–	50	–
